Assay results published in ChEMBL document CHEMBL1129405, “In vitro and in vivo evaluation of 6-azido-2',3'-dideoxy-2'-fluoro-beta-D-arabinofuranosylpurine and N6-methyl-2',3'-dideoxy-2'-fluoro-beta-D-arabinofuranosyladenine as prodrugs of the anti-HIV nucleosides 2'-F-ara-ddA and 2'-F-ara-ddI” (J Med Chem, 1996).
One block for each compound: values may come before it.

Columns and labels:
[1] = test system: Mus musculus; assay: The ratio of AUC / dose (mM.h/umol)/kg at 112 mg/kg dose after intravenous administration in mice serum; format: ADME, organism-based; parameters: dose 112 mg/kg, route intravenous; conditions: in vivo
In short: (§1)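 Female NIH-Swiss mice (24-28 g), tail-vein injection of 112 mg/kg (437 µmol/kg) in saline (15 mg/mL); three mice per time point, ether anesthesia, exsanguination by heart puncture; serum and brain (homogenized 1:1 g:mL in ice-cold isotonic 0.05 M phosphate, pH 7.4) assayed by HPLC, UV 260 nm. Noncompartmental analysis of mean concentrations; AUC by Lagrange interpolation, extrapolated via terminal slope (last 3-5 points); t1/2 = 0.693/λz; AUC normalized to µmol/kg dose.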

[2] = test system: Mus musculus; assay: The ratio of AUC / dose (mM.h/uMol)/kg at 112 mg/kg dose after intravenous administration in mice brain; AUC/Dose (uM); format: ADME, organism-based; parameters: dose 112 mg/kg, route intravenous; conditions: in vivo; in short: as §1
[3] = test system: Mus musculus; assay: The ratio of AUC / dose (mM.h/uMol)/kg at 112 mg/kg dose after oral administration in mice serum; AUC/Dose (uM); format: ADME, organism-based; parameters: dose 112 mg/kg, route oral; conditions: in vivo
[4] = test system: Mus musculus; assay: The ratio of AUC / dose (mM.h/uMol)/kg at 112 mg/kg dose after intravenous administration in mice serum; AUC/Dose (uM); format: ADME, organism-based; parameters: dose 112 mg/kg, route intravenous; conditions: in vivo; in short: as §1
[5] = test system: Mus musculus; assay: t1/2 was measured at 55 mg/kg dose by oral administration in mice brain; t1/2 (h); not detected; format: ADME, organism-based; parameters: dose 55 mg/kg, route oral; conditions: in vivo
[6] = test system: Mus musculus; assay: Pharmacokinetic parameter AUC was measured at 112 mg/kg dose by intravenous administration in mice brain; AUC (mM.h); not detected; format: ADME, organism-based; parameters: dose 112 mg/kg, route intravenous; conditions: in vivo; in short: as §1
[7] = test system: Mus musculus; assay: Pharmacokinetic parameter AUC was measured at 55 mg/kg dose by oral in mice brain; AUC (mM.h); not detected; format: ADME, organism-based; parameters: dose 55 mg/kg, route oral; conditions: in vivo
[8] = test system: Mus musculus; assay: Pharmacokinetic parameter AUC was measured at 112 mg/kg dose by intravenous administration using FMAddA as substrate in mice brain; AUC 0-r (mM.h); not detected; format: ADME, organism-based; parameters: dose 112 mg/kg, route intravenous; conditions: in vivo; in short: as §1
[9] = test system: Mus musculus; assay: t1/2 was measured AT 112 mg/kg dose by intravenous administration in mice brain; not detected; conditions: in vivo
[10] = (§2) The ratio of AUC /dose (uM); format: ADME
[11] = (§3) The ratio of AUC /dose(uM); not detected; format: ADME
[12] = The ratio of AUC /dose(uM); format: ADME
[13] = as §2; format: ADME; remark: listed apart in the source
[14] = as §3; format: ADME; remark: listed apart in the source

Ratio [1]: 1.01
Ratio [2]: 0.06
Ratio [3]: 0.19
Compound: [N-]=[N+]=Nc1ncnc2c1ncn2C1OC(CO)CC1F (stereo not drawn)

Ratio [2]: 0.09
Ratio [4]: 0.68
Compound: CNc1ncnc2c1ncn2C1OC(CO)CC1F (stereo not drawn)

T1/2 [5]: Not detected
AUC [6]: Not detected
AUC [7]: Not detected
AUC [8]: Not detected
T1/2 [9]: Not detected
Ratio [10]: 0.48
Ratio [11]: Not detected
Ratio [12]: 0.046
Ratio [13]: 0.13
Ratio [14]: Not detected
Compound: OCC1CC(F)C(n2cnc3c(O)ncnc32)O1 (stereo not drawn)

Ratio [2]: 0.02
Ratio [3]: 0.005
Ratio [4]: 0.04
Compound: Nc1ncnc2c1ncn2[C@@H]1O[C@H](CO)C[C@@H]1F [LODENOSINE]
